{
  "source": "ChEMBL document CHEMBL1629531",
  "about": "“Hydroxycoumarin derivatives: novel and potent α-glucosidase inhibitors” (J Med Chem, 2010)",
  "key": {"[1]": {"assay": "Inhibition of alpha-glucosidase at 200 uM using para-nitrophenyl substrate"}, "[2]": {"assay": "Inhibition of alpha-glucosidase using para-nitrophenyl substrate"}, "[3]": {"assay": "Inhibition of Aspergillus oryzae Beta-galactosidase at 400 uM", "in_short": "(§1)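 β-Galactosidase from Aspergillus oryzae (9.4 unit/mg solid) assayed by a modified literature method. Values are means of ≥3 determinations. NA means <20% inhibition at 400 μM. Maximum inhibition recorded at the top concentration tested (400 or 200 μM).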"}, "[4]": {"assay": "Inhibition of beta-glucosidase using salicin substrate", "in_short": "(§2)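 β-Glucosidase added to 1 mL mix of inhibitor, 5.0 mM salicin, 0.1 M NaAc-HAc pH 5.0, then reacted 10 min at 40 °C. Stopped with DNS reagent and developed 5 min in boiling water. Reducing sugar read at 540 nm against a glucose standard. Triplicates at five concentrations bracketing an estimated IC50. Maximum inhibition recorded at the top concentration tested (400 or 200 μM).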"}, "[5]": {"assay": "Inhibition of Aspergillus oryzae Beta-galactosidase", "in_short": "as §1"}, "[6]": {"assay": "Effect on secondary structure of alpha-glucosidase assessed as random content at 0.5 uM at circular dichroism method", "in_short": "(§3)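 Yeast α-glucosidase secondary structure measured by far-UV CD (186-240 nm), protein 0.53-0.66 mg/mL, 0.1 cm quartz cuvette, 5 accumulations per spectrum. Spectra recorded after exposure to inhibitor and compared with enzyme alone. α-helix, β-sheet, β-turn and random fractions estimated by secondary-structure deconvolution.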"}, "[7]": {"assay": "Effect on secondary structure of alpha-glucosidase assessed as alpha-helix content at 0.3 uM at circular dichroism method", "in_short": "as §3"}, "[8]": {"assay": "Inhibition of beta-glucosidase at 400 uM using salicin substrate", "in_short": "as §2"}, "[9]": {"assay": "Effect on secondary structure of alpha-glucosidase assessed as alpha-helix content at 0.5 uM bt circular dichroism method", "in_short": "as §3"}, "[10]": {"assay": "Effect on secondary structure of alpha-glucosidase assessed as beta-sheet content at 0.3 uM at circular dichroism method", "in_short": "as §3"}, "[11]": {"assay": "Effect on secondary structure of alpha-glucosidase assessed as beta-sheet content at 0.5 uM at circular dichroism method", "in_short": "as §3"}, "[12]": {"assay": "Effect on secondary structure of alpha-glucosidase assessed as random content at 0.3 uM at circular dichroism method", "in_short": "as §3"}, "[13]": {"assay": "Effect on secondary structure of alpha-glucosidase assessed as beta-turn content at 0.3 uM at circular dichroism method", "in_short": "as §3"}, "[14]": {"assay": "Effect on secondary structure of alpha-glucosidase assessed as beta-turn content at 0.5 uM at circular dichroism method", "in_short": "as §3"}, "[15]": {"assay": "Slow binding inhibition of alpha-glucosidase compound administered 1 hr at 37 degC before initiation of enzyme reaction using para-nitrophenyl substrate", "in_short": "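Yeast α-glucosidase preincubated with inhibitor at 37 °C for 1 h before the reaction is started with PNP glycoside substrate.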"}, "[16]": {"assay": "Inhibition of alpha-glucosidase compound administered simultaneously with para-nitrophenyl substrate", "in_short": "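Yeast α-glucosidase assay with PNP glycoside substrate, inhibitor and substrate added together with no preincubation.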"}, "[17]": {"assay": "Inhibition of beta-glucosidase at 200 uM using salicin substrate", "in_short": "as §2"}, "[18]": {"assay": "Inhibition of Aspergillus oryzae Beta-galactosidase at 200 uM", "in_short": "as §1"}, "[19]": {"assay": "Noncompetitive inhibition of alpha-glucosidase by Lineweaver-Burk plot", "in_short": "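Yeast α-glucosidase (50 μL, 10 U/mL) preincubated with inhibitor at 37 °C for 1 h, then PNP glycoside substrate added at varying concentrations. Rate of PNP hydrolysis read at several inhibitor concentrations. Mode assigned from Lineweaver-Burk (1/rate vs 1/[substrate]) double-reciprocal plots. Ki taken from Dixon plot and averaged over the inhibitor concentrations.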"}, "[20]": {"assay": "Inhibition of alpha-glucosidase using para-nitrophenyl substrate by dose responsive study"}},
  "note": "Calls of active or inactive are those of the source. No cut-off for these calls is given here.",
  "data": [
    {"smiles": "COc1ccc2c(OC)cc(=O)oc2c1C", "values": [
      {"measurement": "inhibition", "setting": "[1]", "result": "< 20", "unit": "%"}
    ]},
    {"smiles": "Cc1cc(=O)oc2cc(O)c(O)cc12", "note": "[4-METHYLESCULETIN]", "values": [
      {"measurement": "IC50", "setting": "[2]", "result": 94.2, "unit": "µM"}
    ]},
    {"smiles": "O=c1ccc2cc(O)c(O)cc2o1", "values": [
      {"measurement": "inhibition", "setting": "[1]", "result": "< 20", "unit": "%"}
    ]},
    {"smiles": "COc1ccc2c(O)cc(=O)oc2c1", "values": [
      {"measurement": "IC50", "setting": "[2]", "result": 96.1, "unit": "µM"}
    ]},
    {"smiles": "Cc1c(O)ccc2c(O)cc(=O)oc12", "values": [
      {"measurement": "inhibition", "setting": "[3]", "result": 0, "unit": "%"},
      {"measurement": "IC50", "setting": "[4]; read-out: IC50", "result": 87.6, "unit": "µM"},
      {"measurement": "IC50", "setting": "[2]", "result": 50.5, "unit": "µM"},
      {"measurement": "IC50", "setting": "[5]", "result": "Not Active"}
    ]},
    {"smiles": "O=c1cc(O)c2ccc(O)cc2o1", "values": [
      {"measurement": "Activity", "setting": "[6]", "result": 34.1, "unit": "%"},
      {"measurement": "Activity", "setting": "[7]", "result": 47.1, "unit": "%"},
      {"measurement": "inhibition", "setting": "[8]", "result": 36.7, "unit": "%"},
      {"measurement": "Activity", "setting": "[9]", "result": 37.1, "unit": "%"},
      {"measurement": "Activity", "setting": "[10]", "result": 5.3, "unit": "%"},
      {"measurement": "inhibition", "setting": "[3]", "result": 0, "unit": "%"},
      {"measurement": "IC50", "setting": "[4]; read-out: IC50", "result": "> 400", "unit": "µM"},
      {"measurement": "IC50", "setting": "[2]", "result": 38.9, "unit": "µM"},
      {"measurement": "Activity", "setting": "[11]", "result": 7.4, "unit": "%"},
      {"measurement": "IC50", "setting": "[5]", "result": "Not Active"},
      {"measurement": "Activity", "setting": "[12]", "result": 29.4, "unit": "%"},
      {"measurement": "Activity", "setting": "[13]", "result": 18, "unit": "%"},
      {"measurement": "Activity", "setting": "[14]", "result": 21.4, "unit": "%"}
    ]},
    {"smiles": "Cc1cc(=O)oc2c(O)c(O)ccc12", "note": "[4-METHYLDAPHNETIN]", "values": [
      {"measurement": "IC50", "setting": "[2]", "result": 52.7, "unit": "µM"}
    ]},
    {"smiles": "O=c1c(-c2ccc(O)cc2)coc2cc(O)cc(O)c12", "note": "[GENISTEIN]", "values": [
      {"measurement": "IC50", "setting": "[2]", "result": 12.4, "unit": "µM"}
    ]},
    {"smiles": "Cc1ccc2oc(=O)cc(O)c2c1", "values": [
      {"measurement": "inhibition", "setting": "[1]", "result": "< 20", "unit": "%"}
    ]},
    {"smiles": "O=c1oc2cc(O)ccc2c(O)c1-c1c(O)ccc(O)c1-c1c(O)c2ccc(O)cc2oc1=O", "values": [
      {"measurement": "Activity", "setting": "[6]", "result": 28.1, "unit": "%"},
      {"measurement": "inhibition", "setting": "[15]", "result": "Active"},
      {"measurement": "Activity", "setting": "[7]", "result": 33.4, "unit": "%"},
      {"measurement": "IC50", "setting": "[16]", "result": 88.4, "unit": "µM"},
      {"measurement": "Activity", "setting": "[9]", "result": 32.7, "unit": "%"},
      {"measurement": "Activity", "setting": "[10]", "result": 23.8, "unit": "%"},
      {"measurement": "inhibition", "setting": "[17]", "result": 23, "unit": "%"},
      {"measurement": "inhibition", "setting": "[18]", "result": 2, "unit": "%"},
      {"measurement": "IC50", "setting": "[4]; read-out: IC50", "result": "> 200", "unit": "µM"},
      {"measurement": "IC50", "setting": "[2]", "result": 0.86, "unit": "µM"},
      {"measurement": "Activity", "setting": "[11]", "result": 30, "unit": "%"},
      {"measurement": "Ki", "setting": "[19]", "result": 0.587, "unit": "µM"},
      {"measurement": "IC50", "setting": "[5]; read-out: IC50", "result": "> 200", "unit": "µM"},
      {"measurement": "Activity", "setting": "[12]", "result": 29.4, "unit": "%"},
      {"measurement": "inhibition", "setting": "[20]", "result": "Dose-dependent effect"},
      {"measurement": "Activity", "setting": "[13]", "result": 13.4, "unit": "%"},
      {"measurement": "Activity", "setting": "[14]", "result": 9.2, "unit": "%"}
    ]},
    {"smiles": "O=c1oc2ccccc2cc1O", "note": "[3-HYDROXYCOUMARIN]", "values": [
      {"measurement": "inhibition", "setting": "[3]", "result": 0, "unit": "%"},
      {"measurement": "IC50", "setting": "[4]", "result": "Not Active"},
      {"measurement": "IC50", "setting": "[2]", "result": 35.3, "unit": "µM"},
      {"measurement": "IC50", "setting": "[5]", "result": "Not Active"}
    ]},
    {"smiles": "Cc1cc(=O)oc2cc(O)cc(O)c12", "note": "[5,7-DIHYDROXY-4-METHYLCOUMARIN]", "values": [
      {"measurement": "inhibition", "setting": "[3]", "result": 53.9, "unit": "%"},
      {"measurement": "IC50", "setting": "[4]; read-out: IC50", "result": 45.4, "unit": "µM"},
      {"measurement": "IC50", "setting": "[2]", "result": 64.6, "unit": "µM"},
      {"measurement": "IC50", "setting": "[5]; read-out: IC50", "result": "> 200", "unit": "µM"}
    ]},
    {"smiles": "Cc1cc(=O)oc2cc(O)ccc12", "note": "[HYMECROMONE]", "values": [
      {"measurement": "IC50", "setting": "[2]", "result": 56.2, "unit": "µM"}
    ]},
    {"smiles": "COc1ccc2c(OC)cc(=O)oc2c1", "values": [
      {"measurement": "IC50", "setting": "[2]", "result": "> 100", "unit": "µM"}
    ]},
    {"smiles": "OC[C@H]1NC[C@H](O)[C@@H](O)[C@@H]1O", "note": "[DUVOGLUSTAT]", "values": [
      {"measurement": "IC50", "setting": "[2]", "result": 35.5, "unit": "µM"}
    ]},
    {"smiles": "O=c1ccc2cc(O)ccc2o1", "values": [
      {"measurement": "inhibition", "setting": "[1]", "result": "< 20", "unit": "%"}
    ]}
  ]
}
